INS promoter act = activators of insulin promoter-driven GFP, primary screen, imaging, TRM-6 cells (human fetal islet line), eGFP reporter, cell count; plate-scaled: unstimulated 0, stimulated control 100; activation, % at 2 µM; 130,000 tested, 0.81% active; AID 1296, 2008;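 active = activation at 2 µM above a set limit, confirmed on inspection of the cell images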;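 also: share of cells whose green reporter signal exceeds an intensity cutoff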
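System – TRM-6 insulin promoter–eGFP reporter cells · Probe or stimulus – 0.75 µM tamoxifen as reporter inducer · Dosing – single-point 2 µM compound dose · Incubation – tamoxifen pre-incubation 15 h overnight, then compound exposure 48 h at 37 °C · Measured by – fixed-cell fluorescence microscopy, eGFP plus Hoechst · Evaluation – percent GFP-positive cells normalized to per-plate controls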
An asterisk follows results filed as active. The full list was thinned out, with hits kept by preference.

SMILES	INS promoter act
O=C(CN1CCCCC1)Nc1ccc(S(=O)(=O)N2CCOCC2)cc1	4
O=C(CSc1nnc(-c2cc3ccccc3cc2O)n1Cc1ccco1)c1ccc(F)cc1	-6
C=CCn1c(C(CC(C)C)CC(C)O)n[nH]c1=S (centres undefined)	-100
Cc1ccc(/C=C2\SC(=S)N(Cc3ccccc3)C2=O)o1	-10
COc1ccc(N(Cc2cc3cc(OC)ccc3[nH]c2=O)C(=O)c2cccnc2)cc1	0
CCN(CCO)Cc1csc2ccc(C(C)(C)C)cc12	2
O=C(c1ccccn1)c1cc2ccccc2n1S(=O)(=O)c1ccccc1	3
Cc1ccccc1NC(=O)c1cccc2nc3ccccc3nc12	233*
COc1cc(/C=C(\C#N)c2ccccn2)ccc1OCC(=O)Nc1cccc(C(F)(F)F)c1	280*
O=c1cc(O)nc(SCc2ccccc2)[nH]1	525*
Cc1ccc(CNC(=O)Cn2cccc2C(=O)c2ccccc2)cc1	5
COc1ccc(N(CC(=O)NN=C2CCCCCCC2)S(=O)(=O)c2ccccc2)cc1	-2
COc1ccccc1NC(=O)C1=C(C)Nc2nnnn2C1c1ccncc1 (centres undefined)	-8
COc1ccccc1CNC(=O)C1CCCN(S(C)(=O)=O)C1 (centres undefined)	-7
O=C(CCCCCCCC(=O)NCC1CCCO1)NCC1CCCO1 (centres undefined)	-3
CCNCc1ccccc1OCc1ccccc1	0
Cc1ccc(Cn2c(SCC(C)C)nc3c2c(=O)n(C)c(=O)n3C)cc1	-8
CCN(CC)C1=CC2=CC(=C(C#N)C#N)CCC2CC1 (centres undefined)	525*
CC(C)[C@H](NC(N)=O)C(=O)NCCc1ccc(Cl)cc1Cl	-6
Cc1ccc(-n2nc(C)c(Sc3ccccc3[N+](=O)[O-])c2N)cc1	-6
Cc1ccccc1Oc1ncnc(N)c1[N+](=O)[O-]	8
CCCC1CCc2c(sc(N)c2C(N)=O)C1 (centres undefined)	10
O=C(NCc1ccco1)C1CN(S(=O)(=O)c2ccccc2)CCN1S(=O)(=O)c1ccccc1 (centres undefined)	0
CCN(CC(=O)NCc1cccs1)S(=O)(=O)c1ccc(C(C)C)cc1	6
CN(C(=O)COC(=O)/C=C/c1ccc(S(=O)(=O)N2CCc3ccccc32)cc1)C1CCS(=O)(=O)C1 (centres undefined)	0
SMILES	INS promoter act
O=C(CNC(=O)c1ccc(Cl)cc1)NCC(F)(F)F	-5
CCSc1nc2ccccc2c(=O)n1OCC(=O)OC	0
Cc1ccc(S(=O)(=O)N2CCC(C(=O)NCCCOC(C)C)CC2)cc1	-6
COc1ccc(CCn2nnnc2C(CC(C)C)N2CCN(c3ncccn3)CC2)cc1OC (centres undefined)	-7
O=C(c1cc2ccccc2oc1=O)N1CCN(c2ncccn2)CC1	-79
Cc1c(N2C(=O)C(C)SC23C(=O)Nc2ccccc23)c(=O)n(-c2ccccc2)n1C (centres undefined)	3
CCN(CC)S(=O)(=O)c1ccc(F)cc1	190
COC(=O)N1CC(=O)N(OC)C1c1ccc(Cl)cc1Cl (centres undefined)	0
COc1ccc(Br)cc1C(=O)Nc1ccc(C(=O)O)cc1	341*
Cc1ccc(Nc2nnc(SCc3nc4ccccc4c(=O)[nH]3)s2)cc1	-6
COc1ccc(Br)cc1C(=O)Nc1ccc(N2CCN(S(C)(=O)=O)CC2)cc1	356
CC(C)c1ccc(/C=N/NC(=O)c2cccc(Cl)c2)cc1	517*
COc1ccc(/C=C2\SC(=O)NC2=S)cc1OC	9
COCCN(C(=O)/C=C/c1ccccc1)c1nnc(-c2cccnc2)s1	-5
OC1CCCN(CC(O)c2ccccc2)C1 (centres undefined)	0
N#C/C(=C\c1ccc([N+](=O)[O-])o1)C(=O)Nc1ccc(F)cc1	400*
Cc1nc2ccccn2c1C(=O)N=Nc1c(O)[nH]c2ccccc12	-6
N#CCCn1cnc2c(=S)nc[nH]c21	321
Cc1ccc(C2CC(c3cccs3)=NN2C(=O)c2ccc(Br)o2)cc1 (centres undefined)	4
O=C(Oc1cccc(NC(=O)c2ccccc2Cl)c1)c1ccc([N+](=O)[O-])cc1	-7
CC(=O)c1cnc2cc(-c3cccc(Br)c3)nn2c1C	7
CC(C)(C)c1nc2ccccc2[nH]1	-80
Cc1cc(C)c2cc(CN(Cc3cccnc3)C(=O)c3ccc(F)cc3)c(Cl)nc2c1	130*
O=C(Nc1ccc([N+](=O)[O-])cc1)Nc1nc(-c2ccc(Cl)s2)cs1	-78
Cc1cc(Nc2ccccc2)n(CCO)n1	543*
Cc1ccc(-c2nc(N/N=C/c3cccc([N+](=O)[O-])c3)c3ccccc3n2)cc1	2
CN(C(=O)c1ccccc1OC1CCN(S(C)(=O)=O)CC1)C1CCOC1 (centres undefined)	-4
Cc1cc(C(=O)COC(=O)CN=C2NS(=O)(=O)c3ccccc32)c(C)n1CCc1ccc(Cl)cc1	0
O=C(COC(=O)COc1ccccc1)NCc1ccccc1	0
CC[n+]1c(/C=C/C=C/N(C(C)=O)c2ccccc2)sc2ccccc21	203*

Source: PubChem BioAssay (Columbia University Molecular Screening Center)
